M5 PAM: positive allosteric modulators of human muscarinic M5 receptor; P08912; CHO-K1 hM5, Fluo-8 calcium, ACh EC20 PAM; 0% = ACh EC20, 100% = ACh EC100; activation, % at 3 µM; actives 0.3% (n = 360,000); AID 624038;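 active means activation above the run cutoff, the mean activation of all test compounds plus 3 SD, cut at about 18% in these data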
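System – CHO-K1 hM5 cells · Compound – 3 µM, single dose · Incubation – compound preincubation 140 s before EC20 acetylcholine addition · Technique – Fluo-8 calcium fluorescence · Measure – Max/basal fluorescence ratio as % of EC20–EC100 ACh window · Benchmarks – low control EC20 acetylcholine (0%), high control EC100 acetylcholine (100%) · Replication – singlicate, one well per test compound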
M5 antag: CHRM5 antagonism in calcium assay | P08912 | CHO-hM5 cells, Fluo-8 calcium fluorescence, ACh EC80 | inhibition, % at 3 µM | actives 0.59% (n = 360,000);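 active means inhibition above a per-plate cutoff, the mean of that plate's test compounds plus 3 SD, cut at about 27% in these data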;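 further: 0% = acetylcholine EC80 with DMSO and 100% = DMSO without agonist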
M5 ag: CHRM5 agonism in calcium assay | P08912 | CHO-K1 hM5 cells, Fluo-8 calcium fluorescence; 0% DMSO wells, 100% maximal acetylcholine response | activation, % at 3 µM | actives 0.19% (n = 360,000) | AID 624037;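 active means activation above the run's mean over test compounds plus 3 SD, cut at about 23% in these data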;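 further: signal is peak over basal fluorescence ratio across the kinetic read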
M4 antag: blocks acetylcholine activation of human M4 receptor; CHO-hM4 cells, ACh EC80, Fluo-8 calcium fluorescence; AID 624125; actives 0.73% (n = 360,000); inhibition, % at 3 µM;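 active means inhibition above its plate's cutoff, the mean inhibition of sample wells plus 3 SD, cut at about 27% in these data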;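 further: 0% = acetylcholine EC80 with DMSO and 100% = DMSO without agonist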
Target sequence (P08173 whole entry, looked up): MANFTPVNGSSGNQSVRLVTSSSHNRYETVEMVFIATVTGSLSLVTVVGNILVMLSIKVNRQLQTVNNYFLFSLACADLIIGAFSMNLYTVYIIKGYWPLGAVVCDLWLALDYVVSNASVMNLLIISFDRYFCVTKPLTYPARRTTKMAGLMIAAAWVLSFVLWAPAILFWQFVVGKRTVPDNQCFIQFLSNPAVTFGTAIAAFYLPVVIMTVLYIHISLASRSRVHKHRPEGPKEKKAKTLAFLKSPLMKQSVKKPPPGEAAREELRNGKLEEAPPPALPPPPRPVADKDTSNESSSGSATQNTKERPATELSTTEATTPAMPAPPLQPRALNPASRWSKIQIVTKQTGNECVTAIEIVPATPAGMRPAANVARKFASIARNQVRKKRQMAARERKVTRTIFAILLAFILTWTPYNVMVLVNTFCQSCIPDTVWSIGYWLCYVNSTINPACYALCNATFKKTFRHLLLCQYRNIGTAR
M4 PAM: CHRM4 positive allosteric modulation | actives 0.4% (n = 360,000) | AID 624126 | CHO-K1 hM4/Gqi5, Fluo-8 calcium fluorescence, ACh EC20; 0% = ACh EC20, 100% = maximal ACh | P08173 | activation, % at 3 µM;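 active means activation above its plate's cutoff, the mean activation of sample wells plus 3 SD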
CHRM4 agonist: agonists of human muscarinic M4 receptor (CHRM4) | P08173 | CHO-K1 hM4/Gqi5, Fluo-8 calcium fluorescence; vehicle 0%, full acetylcholine response 100% | activation, % at 3 µM | actives 0.14% (n = 360,000);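 active means activation above the run mean over all test wells plus 3 SD, cut at about 32% in these data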;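 further: peak over basal fluorescence ratio per well then scaled between controls; 0% = DMSO wells and 100% = acetylcholine at EC100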
* marks the source's active call; other numbers are inactive results; ! = not active in a repeat. Sampled rows, rich in hits. Any-hit rate of the full collection: about 1.8%.

SMILES	M5 PAM	M5 antag	M5 ag	M4 antag	M4 PAM	CHRM4 agonist
C(=C\c1ccccc1)/CN1CCN(C(c2ccnc3ccccc23)c2nnnn2C2CCCC2)CC1 (stereo unspecified)	-22.3	86.0*	-7.8	31.2*	-15.0	0.8
CCCCN(C(=O)CSCC(=O)Nc1ccc(C)cc1)c1c(N)n(CC(C)C)c(=O)[nH]c1=O	4.4	10.7	1.1	-14.6	11.9	1.2
COc1cc(NC(=O)C(C)Oc2ccccc2)c(OC)cc1NC(=O)c1ccccc1 (stereo unspecified)	8.1	0.9	-0.2	-7.2	3.5	-0.9
C/C(=N/NC(=O)CNC(=O)c1ccccc1)c1ccc(C)cc1	-6.0	17.0	-2.2	-7.7	9.7	1.8
O=C(c1ccc(Cl)c([N+](=O)[O-])c1)N(c1ccccn1)c1ccccn1	19.9*	8.6	0.2	-1.3	7.0	0.3
CC(=O)Nc1ccc(NC(=O)C(C)OC(=O)CSCc2cccc(Cl)c2)cc1 (stereo unspecified)	-1.5	-0.7	6.2	-6.9	2.1	4.6
COc1ccc(NC(=O)Nc2cccc([N+](=O)[O-])c2)cc1Cl	-18.6	30.6*	4.7	13.6	-11.6	14.6
OC[C@@H]1CN(Cc2ccc(-c3ccccc3)cc2)C[C@H](n2cnc3c(N4CCOCC4)ncnc32)O1	-4.8	5.1	5.1	-3.7	-7.8	15.2
O=C(O)c1cc(S(=O)(=O)N2CCN(C(=O)c3ccco3)CC2)c(Cl)cc1Cl	-0.9	0.4	-5.2	-29.6	14.4*	2.0
Cc1nc2nc(C)n(CCN3CCOCC3)c(=O)c2c(-c2cccc([N+](=O)[O-])c2)c1C(=O)CCCCCCCCCCN1CCC(c2ccccc2)(c2ccccc2)CC1	-44.0	95.8*	-5.7	94.6*	-12.3	20.8
CC1OC2CC(=O)OC2C2=C1C(=O)c1c(O)cccc1C2=O (stereo unspecified)	2.4	45.4*	20.2	29.2*	5.6	8.0
COc1cc2c(cc1OC)CN(C(=O)c1cc(S(=O)(=O)N3CCOCC3)c(Cl)cc1Cl)CC2	-9.1	18.0	-1.4	-8.6	-4.2	10.6
O=C(Cn1c(=O)c2cccn2c2cccnc21)N1CCN(c2ccccc2F)CC1	24.9*	26.4	1.1	-9.5	1.4	7.9
CCOc1cc2[nH]c(=S)n(CCCCC(=O)NCc3ccco3)c(=O)c2cc1OCC	4.7	-14.9	4.5	3.1	32.0*	0.2
CCNC(=O)CN(C1CCCCC1)S(C)(=O)=O	12.1	-11.7	1.0	-3.6	22.3*	3.3
O=C(Nc1nnc(-c2ccccc2Cl)o1)c1nc2ccccc2s1	-16.6	7.2	65.1*	-5.8	-9.1	110.7*
CSc1ccc(CCNC(=O)CN2C(=O)c3cccnc3Oc3ccc(C)cc32)cc1	-10.4	24.9	0.4	32.9*	-7.1	15.1
CCN(CC)c1ccc(/C=C/C(=O)C2C(=O)C=C(C)OC2=O)cc1 (stereo unspecified)	-27.7	42.1*	183.8*	21.2	-21.0	49.2*
Cc1ccc(N2CCCn3c2cc(C)c(C#N)c3=O)cc1C	3.3	5.5	0.5	-1.5	8.7	0.1
COc1ccc(S(=O)(=O)NCC2CC3C=CC2C3)cc1OC (stereo unspecified)	2.1	-0.7	1.3	-6.1	2.8	2.9
COc1cccc(OC(=O)c2cc3ccccc3oc2=O)c1	19.3*	-7.2	-4.0	-16.9	18.4*	1.4
CCc1nonc1NC(=O)c1oc2cc(C)c(Cl)cc2c1C	25.4*	-16.5	-2.9	-7.0	7.7	0.3
COCCN(C(=O)c1ccc2c(c1)C(=O)N(c1ccccc1Cl)C2=O)c1c(N)n(CC(C)C)c(=O)[nH]c1=O	11.7	2.7	3.5	5.9	-6.7	1.2
COc1ccccc1OCCNC(=O)c1cccc(S(=O)(=O)NCc2ccccc2)c1	-23.3	10.1	9.6	-3.7	-3.6	20.2
CN1CCN(C(=O)N2c3ccccc3C=Cc3ccccc32)CC1	-25.2	97.6*	-13.0	70.8*	-16.9	0.6
SMILES	M5 PAM	M5 antag	M5 ag	M4 antag	M4 PAM	CHRM4 agonist
O=[N+]([O-])c1cccc(CON=Cc2ccccc2O)c1	-5.8	3.2	-2.3	-16.7	-1.6	1.5
O=C(NCc1ccccc1)C1C(c2ccc3c(c2)OCO3)=Nc2ccccc2N1C(=O)c1ccco1 (stereo unspecified)	-1.7	2.3	1.3	0.8	0.1	3.6
O=C(C1COc2ccccc2O1)N1CCN(c2ccc([N+](=O)[O-])cc2)CC1 (stereo unspecified)	-12.0	5.7	2.4	2.6	-1.9	8.3
Cc1ccc2c(c1)/C(=N/OS(=O)(=O)c1ccccc1)CCS2	3.7	-4.1	-1.2	-5.1	7.8	-0.2
O=S(=O)(Nc1nc(-c2ccccc2)cs1)c1cc(Cl)ccc1Cl	-3.0	8.3	3.5	2.1	3.0	0.4
CCOC(=O)N1CCC(N(CCN(C)C)C(=S)Nc2ccccc2OC)CC1	5.2	6.4	-7.2	-0.9	-14.1	-0.1
S=c1[nH]nc(-c2cccnc2)n1C1CCCCC1	3.8	11.1	-3.8	-1.4	25.8*	1.2
CC(C)c1ccc(/C=C/C(=O)NC(=S)NN2CCOCC2)cc1	-3.2	4.5	-3.0	-23.3	1.8	5.7
c1ccc(-n2ncc3c(NCC4CCCO4)ncnc32)cc1 (stereo unspecified)	-16.8	14.6	-4.9	-1.4	-4.2	4.2
Cc1ccc2c(Cl)cc(Cl)c(OCC(=O)NC3CCS(=O)(=O)C3)c2n1 (stereo unspecified)	-0.6	10.0	2.1	3.1	-1.3	2.4
COc1ccc(NC(=O)CS(=O)CC(=O)Nc2ccc(OC)c(OC)c2)cc1 (stereo unspecified)	12.9	-7.4	-3.3	-3.9	30.4*	0.7
Cc1cccc(NC(=O)CN(C)C(=O)c2ccc3ccccc3n2)c1C	1.3	-4.0	-1.8	-5.2	1.0	2.9
CCOc1cccc(-c2c(C(=O)N/N=C(\C)c3cccnc3)nnn2-c2nonc2N)c1	5.7	-0.2	3.9	1.4	7.8	4.6
COc1ccc(NS(=O)(=O)c2ccc(C(=O)N3CCC(C)CC3)cc2)cc1	-21.0	12.5	39.2*	-4.7	-8.6	27.2
O=S1(=O)CC(O)C(Nc2ccc(Cl)cc2)C1 (stereo unspecified)	-2.7	-7.5	1.4	0.8	1.6	0.9
O=C(c1ccc2c(c1)OCCO2)N1CCCCC1	3.5	-1.9	1.1	0.1	26.9*	1.1
O=[N+]([O-])c1ccc(NC(=S)NCCc2ccc(F)cc2)cc1	-17.0	32.8*	1.9	22.8	-14.7	8.7
COCCN1C(=O)C(CC(=O)Nc2ccc(C(C)=O)cc2)SC1=Nc1ccccc1 (stereo unspecified)	-12.2	28.8*!	-0.6	-0.1	-1.8	11.5
CCc1nc2c(OCCn3cccc3)cccn2c1N(C)C(=O)c1ccc(C)cc1	-3.3	2.1	-2.8	-13.9	-1.9	-0.4
COc1ccccc1CNc1nc(NCc2ccccc2SC)c2sccc2n1	-14.0	30.3*	1.6	32.3*	-9.4	12.8
Cc1oc2c(CN3CCCC3)c(O)ccc2c(=O)c1-c1ccc(Br)cc1	10.1	-8.2	-4.4	70.5*	-33.6	-0.3

Compound activity from PubChem.
